Screening data deposited in PubChem by several laboratories.
Compounds with a hit are over-represented: about 5.8% of the library has one in this group of screens.
Plk1 PBD FP: Plk1 (human) PBD binding inhibition; Plk1 PBD phosphopeptide binding, fluorescence polarization; 0.13% of 97,000 active; inhibition, %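 (tested at about 20 µM)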; P53350; AID 693; in the data active = inhibition above about 34%, passing the limit was not always enough
Rev-RRE block: disrupts HIV-1 Rev binding to RRE RNA | Rev peptide-RRE RNA binding, FRET | inhibition, % at 8 µM | 0.79% of 97,000 active;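 active = inhibition above the screen-wide mean plus 3 SD, cut at about 35% in these data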;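 also: 0% = median DMSO wells and 100% = median Neomycin B control wells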
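Assay system: labelled RRE RNA duplex and labelled Rev peptide / Medium: HEPES pH 7.5 salt buffer with EDTA / Reagent: labelled Rev peptide / Schedule: 5 + 15 min at 25 °C / Signal: FRET, excitation 480 nm, emission 540 nm donor and 671 nm acceptor / Benchmarks: DMSO and neomycin B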
Cav3 T inh: blocks human Cav3.2 T-type calcium channel; O95180; Cav3.2-expressing cells, Fluo-4 calcium fluorescence FDSS; hits give low values; B-score at 10 µM; 4% of 100,000 active;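 active = single-dose well whose peak fluorescence ratio is a statistical outlier from its plate by either plate-standardised score or position-corrected B-score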
PTK2B oligo ant: Pyk2 (human) oligomerization antagonism; Q14289; Q293 cells, Pyk2 FERM NanoBiT luminescence; hits give low values; z-score (the deposit names both 25 µM and 10 µM); 0.83% of 99,000 active;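 active = Z-score of -3 or lower, scaled per plate to the spread of control and sample wells; inactive = z-score above -3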;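 also: negative z-score means lost luminescence so less FERM oligomerization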
PLK1 inh: blocks human PLK1 kinase activity. inhibition, % at 10 µM. P53350. recombinant PLK1 kinase, TR-FRET peptide phosphorylation. 0.53% of 97,000 active;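 active = inhibition of 50% or more in the single-concentration screen; inactive = inhibition below 50%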;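 also: 0% = DMSO max control and 100% = H-89 dihydrochloride min control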
FAK blocker: FAK (human) kinase inhibition. Q05397. biochemical FAK kinase activity assay. inhibition, %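 (tested at 7 µM)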. 0.84% of 97,000 active; in the data active = inhibition above about 19%;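 also: 0% = DMSO and 100% = reference compound high control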
* hit, by the source's call; . = not tested or not shown; [ ] = another dose, or the depositor's remark.

SMILES	Plk1 PBD FP	Rev-RRE block	Cav3 T inh	PTK2B oligo ant	PLK1 inh	FAK blocker
COc1ccc(S(=O)(=O)Nc2ccc(C(F)(F)F)cc2)cc1OC	3	22	-4.8*	-3.4*	-7	1
O=C(Nc1nccs1)C(NS(=O)(=O)c1ccc(Br)s1)c1ccccc1 (stereo unspecified)	19	0	-5.8*	-1.9	-9	-1
CCc1cc(-c2n[nH]c(=S)n2Cc2ccccc2)cs1	2	1	.	-0.47	-8	1
CSc1n[nH]c(-c2sccc2OCc2ccc(C)cc2)n1	33	3	-3.7*	-0.05	-7	6
CCOC(=O)C1=C(C)NC(=O)NC1c1ccc(C)o1 (stereo unspecified)	18	2	.	.	69*	2
Cc1cc(C)n(CC(O)COc2ccc(OCC(O)Cn3nc(C)cc3C)cc2)n1 (stereo unspecified)	-17	-1	.	.	-5	1
Cc1c(C(=O)NCCC2=CCCCC2)oc2ccc(S(=O)(=O)N3CCC4(CC3)OCCO4)cc12	-2	4	-5.6*	-1.7	-1	11
CC1=C(C(=O)Nc2ccccc2)C(c2ccco2)C(C#N)=C(SCC(=O)OC(C)C)N1 (stereo unspecified)	7	4	-4.9*	-1.6	-16	1
Cc1ccc(CN2C(=O)CCSc3ccc(Cl)cc32)cc1	3	9	-4.9*	-1.5	-6	-2
CCN(CC)CCCNC(CC(=O)Nc1cccc([N+](=O)[O-])c1)C(=O)O (stereo unspecified)	.	.	.	2.3	.	.
O=C(/C=C/c1ccccc1)c1cc(Br)ccc(=O)c1O	-46	46*	-4.7	-0.37	4	-7
COc1ccc(C(C)(C)C)cc1S(=O)(=O)N1CCN(C)CC1	0	7	0.32	0.49	-13	-1
CC(C)c1nnc(NC(=O)c2cccs2)s1	-12	8	0.54	.	67*	-8
O=C(O)C[C@H]1c2cc(C(F)(F)F)ccc2S(=O)(=O)N1C1CCN(Cc2ccccc2)CC1	.	.	0.75	.	.	.
CCCCC(=O)Nc1ccc(F)c(Cl)c1	4	3	0.035	0.52	-5	0
CCOc1cccc(C2C(C(=O)c3ccc(C)o3)=C(O)C(=O)N2c2nccs2)c1 (stereo unspecified)	12	74*	-3.9	0.43	-5	-6
O=C(/C=C/c1ccc([N+](=O)[O-])cc1)NCCSc1ccccc1	11	3	-3.8*	1.3	0	-1
CCN(C1CCCCC1)S(=O)(=O)c1cc(C)ccc1OC	6	9	-3.2	-1.2	-10	0
CC(C)c1ccc(NC(=S)NCc2cccs2)cc1	-4	-9	-6.3*	0.59	-3	3
Cn1c2ccccc2c(=O)c2c(=O)n(C3CCCCC3)c(-c3cccs3)nc21	0	19	-4.3*	-1.2	-11	6
Cc1ccc(NC(=O)CN(c2ccccc2)S(=O)(=O)N(C)C)cc1C	5	4	-3.6*	-0.11	-10	2
Cc1ccnc(N2C(=O)c3cccc4c([N+](=O)[O-])ccc(c34)C2=O)c1	2	45*	-0.67	-0.48	-3	2
CCc1ccc(Cn2nnc(C(=O)NCc3ccccc3OC)c2N)cc1	-15	6	-7.1*	.	-9	6
COc1ccc(C(=O)CSc2nnc(-c3ccccn3)n2Cc2ccco2)cc1	-25	5	-1.7	0.5	-2	2
CCCCn1c(=NC(=O)c2cccnc2)c(C(=O)OCC)cc2c(=O)n3ccccc3nc21	3	10	1.5	-0.74	-18	5
SMILES	Plk1 PBD FP	Rev-RRE block	Cav3 T inh	PTK2B oligo ant	PLK1 inh	FAK blocker
CC1(C)CC(=O)c2cc(C(=O)NCc3ccco3)c(=O)n(-c3ccccc3)c2C1	-15	2	4.1*	-0.09	-12	-1
CN1CCN(C(=O)c2cc3c(n(-c4ccccc4)c2=O)CC(C)(C)CC3=O)CC1	-4	-1	0.34	1.6	-6	0
CCOC(=O)C1=C(CSc2nc3c(cc2C#N)CCC3)OC(N)=C(C#N)C1c1ccccc1 (stereo unspecified)	15	21	-5.1*	-0.12	-14	-7
CC(C)(C)c1ccc(C(=O)CCCSC2=C(C#N)C(c3ccco3)C3=C(CCCC3=O)N2)cc1 (stereo unspecified)	-14	-4	-4.3*	0.98	-12	2
CCC(C(=O)O/N=C(\N)c1ccc(Cl)cc1)c1ccccc1 (stereo unspecified)	26	14	-5.6*	-0.86	-5	1
COc1cc2[nH]c3c(N4CCN(c5ccccn5)CC4)ncnc3c2cc1OC	-6	12	.	-2.6	5	13
N#CC(c1nc2ccccc2nc1N1CCCC1)S(=O)(=O)c1ccccc1 (stereo unspecified)	-16	82*[fluorescence artefact?]	-3.9	1.3	-3	5
O=C(NCCc1ccccc1)C1CCCN(S(=O)(=O)c2cccs2)C1 (stereo unspecified)	7	5	0.7	.	-9	3
